Reference: publication PMC4515944 (Planta medica, 2015)
≈ marks a conversion by molar mass, not a printed value. Read-outs that look alike come from different tables or passages of the source. One block for each compound: values may come before it.

Legend:
collagenase = details: cited from earlier work
[1] = target: Collagenase type V from Clostridium histolyticum; assay: Collagenase inhibition assay; assay type: biochemical; details: for IC50: incubation 37°C 10 min, reaction monitored 30 min; for inhibition rate: initial concentration 50 μg/mL
Summary of the method: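 Clostridium histolyticum collagenase (100 μg/mL initial) in 10 mM Tris-HCl pH 7.3 preincubated 10 min with test compound (1% DMSO final). MCA-Pro-Leu-Ala-Nva-DNP-Dap-Ala-Arg-NH2 (55.55 μg/mL initial) then added. Fluorescence ex 320/em 400 nm read at endpoint, or every 5 min over 30 min for AUC. Serial dilutions in triplicate, blank per concentration, % inhibition versus buffer control. Km by Lineweaver-Burk, substrate 4.17–166.67 μg/mL initial.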

IC50 ([1]; final concentration): 42.86 µg/mL
IC50 ([1]; mean ± SD (n=3)): 238 ± 3.4 µM
Compound: c1cnc2c(c1)ccc1cccnc12 [1,10-phenanthroline]
IC50 described in literature (collagenase; ref [16]): 70.4 µg/mL (≈ 391 µM)

Compound: O=C(O[C@@H]1Cc2c(O)cc(O)cc2O[C@@H]1c1cc(O)c(O)c(O)c1)c1cc(O)c(O)c(O)c1 [epigallocatechingallate]
IC50 (collagenase; ref [15]): 114 µg/mL (≈ 249 µM)

IC50 ([1]; final concentration): 38.82 µg/mL
IC50 ([1]; mean ± SD (n=3)): 159 ± 3.2 µM
Compound: COC1=C(NCC(=O)O)CC(O)(CO)CC1=N (stereo not shown) [palythine]

IC50, kinetic reading mode (AUC) ([1]; AUC 0-30 min, n=3): 11.95 μg/mL ± 1.28
IC50, endpoint reading mode ([1]; endpoint reading at 30 min, n=3): 11.07 μg/mL ± 0.95
IC50 ([1]; mean ± SD (n=3)): 18.8 ± 1.6 µM
inhibition rate ([1]; reaction temperature 30°C): 53.4%
inhibition rate ([1]; reaction temperature 37°C): 53.4%
inhibition rate ([1]; room temperature (RT)): 49.1%
Compound: CC(C)C[C@H](NP(=O)(O)O[C@@H]1O[C@@H](C)[C@H](O)[C@@H](O)[C@H]1O)C(=O)N[C@@H](Cc1c[nH]c2ccccc12)C(=O)O [phosphoramidon]

IC50 ([1]; final concentration): 37.73 µg/mL
IC50 ([1]; mean ± SD (n=3)): 106 ± 2.3 µM
Compound: COC1=C(NCC(=O)O)CC(O)(CO)CC1=N[C@H](C(=O)O)[C@@H](C)O (stereo partly shown) [porphyra]

IC50 ([1]; final concentration): 34.42 µg/mL
IC50 ([1]; mean ± SD (n=3)): 104 ± 3.7 µM
Compound: COC1=C(NCC(=O)O)C[C@@](O)(CO)C/C1=N\[C@@H](CO)C(=O)O [shinorine]

Compound: MCA-Pro-Leu-Ala-Nva-DNP-Dap-Ala-Arg-NH2 [MMP-2 fluorogenic substrate]
maximum velocity (Vmax) ([1]; Lineweaver Burk plot, enzyme 100 μg/mL (initial)): 212.76 µmol/min
Km ([1]; read-out: Km (final), Lineweaver Burk plot, final concentration): 12.9 µM
Km ([1]; read-out: Michaelis Menten constant (Km), Lineweaver Burk plot, enzyme 100 μg/mL (initial), initial substrate concentration): 51.7 µM
